In ChEMBL document CHEMBL1914431, “Discovery of a novel series of nonacidic benzofuran EP1 receptor antagonists” (Bioorg Med Chem Lett, 2011):
pIC50: −log10 of the molar value. ≈ marks a conversion by molar mass, not a printed value. Blank lines part the entries; values can stand above or below the molecule they belong to. Calls of active or inactive are those of the source. The calls are words filed in the database; no cut-off is given here.

Assays:
[1] = molecular target: T1, Prostaglandin E2 receptor EP1 subtype (Homo sapiens, UniProt P34995); assay: Displacement of [3H]GW875240X from human prostanoid EP1 receptor expressed in CHO-K1 cells after 45 mins by topcount liquid scintillation counting; assay type: cell-based
T1 sequence (P34995 whole entry): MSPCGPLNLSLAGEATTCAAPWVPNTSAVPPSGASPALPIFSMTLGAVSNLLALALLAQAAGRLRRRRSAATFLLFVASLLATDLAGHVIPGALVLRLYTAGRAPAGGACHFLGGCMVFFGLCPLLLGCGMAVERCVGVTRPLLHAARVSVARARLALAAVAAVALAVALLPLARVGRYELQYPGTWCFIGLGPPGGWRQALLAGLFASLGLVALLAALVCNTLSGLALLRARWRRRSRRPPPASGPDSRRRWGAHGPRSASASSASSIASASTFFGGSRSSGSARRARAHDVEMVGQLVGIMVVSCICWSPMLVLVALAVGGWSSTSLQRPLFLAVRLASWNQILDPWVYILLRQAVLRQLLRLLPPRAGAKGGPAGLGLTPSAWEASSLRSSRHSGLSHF
Procedure, shortened: (§1)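 Radioligand binding at the EP1 receptor. Either [3H]-GW875240X or [3H]-PGE2 is the displaced ligand. Values are pIC50, means of at least three experiments.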

[2] = molecular target: T1, Prostaglandin E2 receptor EP1 subtype; assay: Displacement of [3H]PGE2 from human prostanoid EP1 receptor expressed in CHO-K1 cells after 30 mins by topcount liquid scintillation counting; assay type: cell-based; procedure, shortened: as §1
[3] = Lipophilicity, log D of compound at pH 7.4 by shake flask method; assay type: physicochemical; settings: buffer
Procedure, shortened: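 Log D is determined by the shake flask method at pH 7.4.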

Rattus norvegicus [4] = assay: Analgesic activity in rat assessed as reversal of complete Freund's adjuvant-induced inflammatory pain at 5 mg/kg, po after 3 hrs post dose; assay type: functional, organism-based; set-up: dose 5 mg/kg
Procedure, shortened: (§2)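 Rat CFA inflammatory pain model. Oral dosing in 1% methylcellulose. Hypersensitivity reversal is read by weight bearing, at 1 h post-dose. The 5 mg/kg study was also read at 3 h. Dose-response groups were 3, 10 and 30 mg/kg, or 1, 3 and 10 mg/kg, with ED50 derived. Celecoxib at 10 mg/kg po served as the standard.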

[5] = Drug level in blood of rat complete Freund's adjuvant-induced inflammatory pain model at 3 mg/kg, po after 1 hr; assay type: ADME, organism-based; set-up: dose 3 mg/kg, route oral; settings: read-out: Drug uptake
Procedure, shortened: (§3)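 Blood and brain samples are taken from CFA rats after oral dosing in 1% methylcellulose. Sampling is at 1 h post-dose, and at 3 h in the 5 mg/kg study. Concentrations are in µM or nM, n = 7 or n = 6 for blood and n = 3 for brain. The brain:blood ratio is calculated from the same rats.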

[6] = Half life in rat at 1 mg/kg, iv; assay type: ADME, organism-based; set-up: dose 1 mg/kg, route intravenous; settings: in vivo
Rattus norvegicus [7] = assay: Analgesic activity in rat assessed as reversal of complete Freund's adjuvant-induced inflammatory pain at 30 mg/kg, po after 1 hr post dose relative to 10 mg/kg of celecoxib; assay type: functional, organism-based; procedure, shortened: as §2
[8] = Blood clearance in rat at 1 mg/kg, iv; assay type: ADME, organism-based; set-up: dose 1 mg/kg, route intravenous
[9] = Ratio of drug level in brain to blood in rat complete Freund's adjuvant-induced inflammatory pain model at 30 mg/kg, po after 1 hr; assay type: ADME, organism-based; set-up: dose 30 mg/kg, route oral; settings: read-out: BBR; procedure, shortened: as §3
P-gp [10] = assay: Efflux ratio of the compound in MDCK cells expressing p-gp; assay type: ADME, cell-based, Canis lupus familiaris; settings: dog, MDCK-MDR1
Procedure, shortened: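 MDCK cell monolayers were used to measure permeability. The efflux ratio is reported alongside exact permeability (Pexact, nm/sec) and was used to judge whether the compound is a Pgp substrate.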

[11] = Solubility of the compound in fasted state simulated intestinal fluid after 1 hr; assay type: physicochemical
Procedure, shortened: (§4)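 Solubility is measured after 1 h in water, SGF, FaSSIF and FeSSIF, in µg/mL.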

P-gp [12] = assay: Permeability across MDCK cells expressing p-gp; assay type: ADME, cell-based, Canis lupus familiaris; settings: dog, MDCK-MDR1; read-out: permeability
Procedure, shortened: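 MDCK cells. Passive permeability is reported as Pexact (nm/sec), and efflux ratio is used to assess Pgp substrate status.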

[13] = Drug level in brain of rat complete Freund's adjuvant-induced inflammatory pain model at 30 mg/kg, po after 1 hr; assay type: ADME, organism-based; set-up: dose 30 mg/kg, route oral; settings: read-out: Drug uptake; procedure, shortened: as §3
[14] = Ratio of drug level in brain to blood in rat complete Freund's adjuvant-induced inflammatory pain model at 5 mg/kg, po after 3 hrs; assay type: ADME, organism-based; set-up: dose 5 mg/kg, route oral; settings: read-out: BBR; procedure, shortened: as §3
[15] = Half life in rat at 3 mg/kg, po; assay type: ADME, organism-based; set-up: dose 3 mg/kg, route oral; settings: in vivo
Procedure, shortened: (§5)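 Rat oral pharmacokinetics at 3 mg/kg in 1% (w/v) aqueous methylcellulose. Bioavailability and half-life are derived.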

Rattus norvegicus [16] = assay: Analgesic activity in rat assessed as reversal of complete Freund's adjuvant-induced inflammatory pain at 5 mg/kg, po after 1 hr post dose; assay type: functional, organism-based; set-up: dose 5 mg/kg; procedure, shortened: as §2
[17] = Solubility of the compound in fed state simulated intestinal fluid after 1 hr; assay type: physicochemical; procedure, shortened: as §4
[18] = Solubility of the compound in simulated gastric fluid after 1 hr; assay type: physicochemical; procedure, shortened: as §4
[19] = Volume of distribution at steady state in rat at 1 mg/kg, iv; assay type: ADME, organism-based; set-up: dose 1 mg/kg, route intravenous; settings: in vivo, read-out: Vdss
[20] = Drug level in blood of rat complete Freund's adjuvant-induced inflammatory pain model at 30 mg/kg, po after 1 hr; assay type: ADME, organism-based; set-up: dose 30 mg/kg, route oral; settings: read-out: Drug uptake; procedure, shortened: as §3
[21] = Oral bioavailability in rat at 3 mg/kg; assay type: ADME, organism-based; settings: in vivo; procedure, shortened: as §5
Rattus norvegicus [22] = assay: Analgesic activity in po dosed rat assessed as reversal of complete Freund's adjuvant-induced inflammatory pain after 1 hr post dose; assay type: functional; procedure, shortened: as §2
Liver microsomes = assay: Intrinsic clearance in human liver microsomes; assay type: ADME, Microsome
[23] = Drug level in blood of rat complete Freund's adjuvant-induced inflammatory pain model at 10 mg/kg, po after 1 hr; assay type: ADME, organism-based; set-up: dose 10 mg/kg, route oral; settings: read-out: Drug uptake; procedure, shortened: as §3

pIC50 [1]: 8.30
SMILES: Cc1cc(C(=O)NC2CC2)nn1Cc1cc(Cl)cc2cc(-c3ccccc3)oc12

pIC50 [1]: 7.40
SMILES: Cc1cc(NC(=O)C2(F)CCNCC2)nn1Cc1cc(Cl)cc2cc(-c3ccccc3)oc12

pIC50 [1]: 6.50
SMILES: CO[C@H]1CC[C@H](NC(=O)c2cc(C)n(Cc3cc(Cl)cc4cc(C(C)C)oc34)n2)CC1

pIC50 [1]: 7.70
SMILES: Cc1cc(C(=O)NCC2CCNCC2)nn1Cc1cc(Cl)cc2cc(-c3ccccc3)oc12

pIC50 [1]: 6.60
SMILES: Cc1cc(C(=O)O)nn1Cc1cc(Cl)cc2oc(C(C)C)cc12

pIC50 [1]: 8.20
SMILES: Cc1cc(C(=O)NC[C@H]2CCCO2)nn1Cc1cc(Cl)cc2cc(-c3ccccc3)oc12

SMILES: Cc1cc(C(=O)NN2CCCCC2)nn1Cc1cc(Cl)cc2cc(C(C)C)oc12
pIC50 [2]: 7.00

pIC50 [1]: 8.40
SMILES: Cc1cc(C(=O)O)nn1Cc1cc(Cl)cc2cc(C3CCCCC3)oc12

pIC50 [2]: < 6.00
SMILES: Cc1cc(C(=O)O)nn1Cc1cc(Cl)cc2nc(C(C)C)cn12

logD [3]: 2.6
concentration at 1 h [5]: 1.95 µM
pIC50 [2]: 7.30
half-life [6]: 0.5 h
clearance [8]: 85 mL/min/kg
Kp at 1 h [9]: 1.05
efflux ratio (P-gp [10]): 0.9
solubility at 1 h [11]: 5 µg/mL (≈ 12 µM)
Papp (P-gp [12]): 67.1 ×10⁻⁶ cm/s
concentration at 1 h [13]: 11.3 µM
Kp at 3 h [14]: 1.15
half-life [15]: 1.7 h
solubility at 1 h [17]: 71 µg/mL (≈ 170 µM)
solubility at 1 h [18]: 1 µg/mL (≈ 2.4 µM)
Vd [19]: 3 L/kg
concentration at 1 h [20]: 10.2 µM
bioavailability [21]: 19%
CL (Liver microsomes): 1.1 mL/min/g
concentration at 1 h [23]: 5.61 µM
SMILES: Cc1cc(C(=O)NN2CCOCC2)nn1Cc1cc(Cl)cc2cc(C(C)C)oc12
Activity (Rattus norvegicus [4]): inactive
Activity (Rattus norvegicus [7]): Active
Activity (Rattus norvegicus [16]): Active
ED50 (Rattus norvegicus [22]): 14.7 mg/kg

pIC50 [1]: 7.30
SMILES: Cc1cc(C(=O)O)nn1Cc1cc(Cl)cc2cc(C3CC3)oc12

pIC50 [2]: 6.90
SMILES: Cc1cc(C(=O)O)nn1Cc1cc(Cl)cn2cc(C(C)C)cc12

pIC50 [2]: 6.10
SMILES: Cc1cc(C(=O)NC2CCNCC2)nn1Cc1cc(Cl)cc2cc(C(C)C)oc12

pIC50 [1]: 7.00
SMILES: Cc1cc(NC(=O)C2CCNCC2)nn1Cc1cc(Cl)cc2cc(-c3ccccc3)oc12

pIC50 [1]: 7.20
SMILES: Cc1cc(NC(=O)CC2CCNCC2)nn1Cc1cc(Cl)cc2cc(-c3ccccc3)oc12
